Hits are enriched below; roughly 2.3% of the tested compounds scored in any of these assays.
UBC13 polyUb: UBC13 polyubiquitin chain formation inhibitors, primary screen, biochemical, TR-FRET, uHTS. 330,000 tested, 0.47% active. inhibition, % at 20 µM; in the data active means inhibition above about 45%, passing the limit was not always enough
Target sequence (P61088 whole entry, looked up): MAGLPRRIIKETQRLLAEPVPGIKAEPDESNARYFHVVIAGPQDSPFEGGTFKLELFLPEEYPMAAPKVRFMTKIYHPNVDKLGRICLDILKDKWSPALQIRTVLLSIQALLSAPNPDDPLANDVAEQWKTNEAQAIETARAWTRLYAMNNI
PREPL inhibitor: PREPL enzyme inhibitors, primary screen, biochemical, fluorescence polarization. Prolyl endopeptidase-like (Homo sapiens), Q4J6C6. recombinant PREPL, fluorescence polarization activity-based probe. inhibition, % at 5.96 µM. 320,000 tested, 0.68% active. AID 2751, 2010
UCH37 DUB inh: inhibitors of human UCH37 deubiquitinase, primary screen, biochemical, Ub-AMC cleavage, fluorescence; purified proteasome/UCH37; inhibition, % (concentration not given with the values); 330,000 tested, 0.33% active;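 active means mean inhibition over replicate wells above about 20%, limit read from the data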
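Assay system: Proteasome-bound UCH37. Buffer or medium: pH 7.4 Tris-HCl (50 mM) with ovalbumin, ATP-MgCl2, DTT. Incubation: 30 min preincubation with enzyme, 25 min cleavage at room temperature. Measured by: fluorescence, ex 355 nm, em 460 nm. Read-out basis: percent inhibition. Control set: wells without proteasome as full block, compound-free enzyme plus substrate as uninhibited.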
PP1 counter: PP1-alpha phosphatase inhibitors, primary screen, counter-screen for PP5 inhibitor project, biochemical, fluorescence, OMFP substrate, single point. Serine/threonine-protein phosphatase PP1-alpha catalytic subunit (Homo sapiens), P62136. purified PP1alpha. inhibition, % at 6.7 µM. 320,000 tested, 0.9% active. AID 2235, 2010;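 active means inhibition above the mean inhibition of all tested compounds plus 3 SD, computed separately for each screening campaign, cut at about 15% in these data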
PP5 inh: PP5 phosphatase inhibitors, primary screen, biochemical, fluorescence; inhibition, % at 6.7 µM; purified PP5c, OMFP substrate fluorescence; 320,000 tested, 0.18% active; Serine/threonine-protein phosphatase 5 (Homo sapiens), P53041;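 active means inhibition above the campaign's mean inhibition across all tested compounds plus 3 SD, cut at about 9.5% in these data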
Target sequence (P53041 whole entry, looked up): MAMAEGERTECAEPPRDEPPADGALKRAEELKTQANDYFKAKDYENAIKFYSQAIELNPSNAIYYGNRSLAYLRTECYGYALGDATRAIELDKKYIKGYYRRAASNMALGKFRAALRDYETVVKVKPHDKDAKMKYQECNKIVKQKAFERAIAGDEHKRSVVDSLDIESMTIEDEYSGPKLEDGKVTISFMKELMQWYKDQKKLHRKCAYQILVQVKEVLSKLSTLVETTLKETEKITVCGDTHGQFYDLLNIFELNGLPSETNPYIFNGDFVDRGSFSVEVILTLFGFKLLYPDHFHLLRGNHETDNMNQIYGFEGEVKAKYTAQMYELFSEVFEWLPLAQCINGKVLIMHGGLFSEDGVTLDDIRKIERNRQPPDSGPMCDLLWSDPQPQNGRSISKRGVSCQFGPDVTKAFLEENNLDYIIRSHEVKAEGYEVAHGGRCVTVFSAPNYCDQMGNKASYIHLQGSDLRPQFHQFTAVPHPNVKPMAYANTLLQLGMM
CTSL1 counter: Fasciola hepatica cathepsin L1 inhibitors, primary screen, counter-screen for PFM18AAP inhibitor project, biochemical, QFRET, fluorogenic peptide substrate; inhibition, % at 5.96 µM; recombinant F. hepatica cathepsin L1, Z-Leu-Arg-MCA fluorescence; 300,000 tested, 0.49% active; AID 1906, 2009;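 active means inhibition above the mean of all tested compounds plus 3 SD, set per screening campaign, cut at about 17% in these data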
PP1 inh confirm: PP1 phosphatase inhibitors, confirmation, biochemical, fluorescence, OMFP substrate, triplicate | shares compounds with PP1 counter | purified PP1alpha | inhibition, % at 6.7 µM | 1,900 tested, 52% active;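 active means mean PP1 inhibition above a set limit taken from the earlier primary screen, cut at about 15% in these data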
PP5 counter: PP5 phosphatase inhibition by PP1 hits, confirmation, counter-screen for PP1 inhibitor project, biochemical, fluorescence, triplicate. shares compounds with PP1 counter. purified PP5c, OMFP fluorescence. inhibition, % at 6.7 µM. 1,900 tested, 4% active. AID 2360, 2010;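 active means mean PP5 inhibition over triplicate wells above about 9.5% taken from the earlier PP1 screen, limit read from the data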
PREPL confirm: human PREPL enzyme inhibitors, confirmation, biochemical, fluorescence polarization | shares compounds with PREPL inhibitor | recombinant PREPL, fluorescence polarization activity probe | inhibition, % at 5.96 µM | 2,000 tested, 67% active | AID 2803, 2010
Numbers stand for hits; . = inactive; / = no result given. Unless noted, no stated cut-off is given here; in the data, active means inhibition above about 43%; inactive means the rest.

SMILES	UBC13 polyUb	PREPL inhibitor	UCH37 DUB inh	PP1 counter	PP5 inh	CTSL1 counter	PP1 inh confirm	PP5 counter	PREPL confirm
Nc1c(S(=O)(=O)O)cc(NC(=O)c2ccccc2)c2c1C(=O)c1ccccc1C2=O	.	65	33	31	.	.	18	.	55
S=C(N/N=C/c1ccc(Br)cc1)N1CCCCC1	.	.	/	.	.	.	/	/	/
CCOc1ccc(S(=O)(=O)NN=C2CCCC(=O)C2)cc1	/	/	.	/	/	/	/	/	/
Cc1nnc(C)n1N=Cc1ccccc1	/	/	.	/	/	/	/	/	/
CC(=O)c1nn(-c2ccccc2)cc1C(=O)c1ccc(C)cc1	.	.	.	.	.	.	/	/	/
CCOC(=O)c1cc(-c2ccccc2)sc1NC(=O)CN1C(=O)NC(CC)(c2ccc(F)cc2)C1=O (stereo not drawn)	.	.	.	.	.	.	/	/	/
Cc1ccc(Nc2c(-c3ccccn3)nc3cc(C)ccn23)cc1	.	74	.	40	.	.	42	.	58
COc1cccc(/C=N/Nc2ccc([N+](=O)[O-])cn2)c1O	.	56	/	34	.	.	24	.	.
Cc1ccn2c(Nc3ccc4c(c3)OCO4)c(-c3ccccn3)nc2c1	.	77	.	28	.	.	47	.	67
Cc1cc(N)ccc1N1CCCC1	.	57	/	21	.	.	.	.	45
Cc1noc(NS(=O)(=O)c2ccc(NC(=O)Nc3ccc(Cl)c(Cl)c3)cc2)c1C	.	48	.	18	.	.	.	.	46
O=C(Cc1ccccc1)Nc1ccc(N2CCCC2)cc1	.	60	.	25	.	.	.	.	.
Cn1c(SCc2ccccc2)nccc1=O	/	/	.	/	/	/	/	/	/
O=C(NC1CCCC1)c1ccc2nc(-c3ccco3)c(-c3ccco3)nc2c1	.	62	.	19	.	.	.	.	.
CCC12CN3CCN(CC(C3)C1=NNC(=O)c1ccc(C(C)(C)C)cc1)C2	/	/	.	/	/	/	/	/	/
Cn1c(=O)c2c(nc(NCc3ccccc3)n2C)n(C)c1=O	.	.	.	.	.	.	/	/	/
CN1C(=O)CC(C(=O)Nc2ccc(F)cc2)SC1=Nc1ccc2c(c1)OCO2 (stereo not drawn)	.	.	.	.	.	.	/	/	/
Cc1ccc(Nc2c(-c3ccccn3)nc3ccc(C)cn23)cc1	.	63	.	71	.	19	42	.	69
Cc1cc(C)c2nc(N3C(=O)C(O)=C(C(=O)c4ccco4)C3c3ccco3)sc2c1 (stereo not drawn)	.	44	/	32	.	.	31	.	53
Cc1ccc(N2CC(C(=O)OCC(=O)NNC(=O)c3ccccc3)CC2=O)cc1 (stereo not drawn)	.	.	.	35	.	.	.	.	/
CC(=NNC(=O)Cc1ccccc1)c1ccc(Cl)s1	/	/	.	/	/	/	/	/	/
Nc1[nH]n2c(=O)c3c(nc2c1N=Nc1ccccc1)CCCC3	.	64	.	20	.	.	21	.	60
S=c1[nH]nc(-c2cc(-c3ccccc3)n[nH]2)n1N=C/C=C/c1ccccc1	/	/	.	/	/	/	/	/	/
C#CCOCCOCCOCCNc1nc(N2CCN(C(=O)CCCCCCCCCCNC(=O)[C@H]([C@@H](C)CC)n3cc(CCCCN=C(N)N)nn3)CC2)nc(N2CCN(C(=O)CCCCCCCCCCNC(=O)[C@H](CO)n3cc(CCCCCN)nn3)CC2)n1	123	54	.	73	12	.	45	.	56
COc1ccc(Nc2nc(N3CCCCC3)c3ccccc3n2)cc1	.	60	.	21	.	.	.	.	.
SMILES	UBC13 polyUb	PREPL inhibitor	UCH37 DUB inh	PP1 counter	PP5 inh	CTSL1 counter	PP1 inh confirm	PP5 counter	PREPL confirm
CCOC(=O)c1c(-c2ccc(-c3ccccc3)cc2)csc1NC(=O)C1C2CCC(O2)C1C(=O)O (stereo not drawn)	.	51	.	22	11	.	.	.	55
CCOC(=O)[C@H]1[C@H]2COc3ccc(Br)cc3[C@@H]2N2C(=O)N(c3ccc(F)cc3)C(=O)[C@@]12C	.	.	.	/	/	/	/	/	/
COC(=O)CCC(=O)OC1(C)C(=O)C2=CN(Cc3ccccc3)C(c3ccc(OC)cc3)=CC2=C(Br)C1=O (stereo not drawn)	.	46	.	21	10	.	.	28	.
CCOC(=O)NN=Cc1ccc(F)cc1F	/	/	.	/	/	/	/	/	/
O=C(CCC(=O)Nc1ccccc1)NN=Cc1ccccc1F	/	/	.	/	/	/	/	/	/
Cc1cccc(C)c1OCC(=O)NN=C/C=C/c1ccco1	/	/	.	/	/	/	/	/	/
CCOC(=O)C1CCN(C(=O)Nc2ccc3nc(-c4ccco4)c(-c4ccco4)nc3c2)CC1	.	60	.	31	.	.	.	.	64
CN1CCN(CCC(=O)Nc2ccc3c(c2)OCO3)CC1	.	.	.	.	.	.	/	/	/
O=C(NN=Cc1cc([N+](=O)[O-])ccc1O)c1ccncc1	/	/	.	/	/	/	/	/	/
CCN(CC)CCN(C(=O)c1ccc2c(c1)CCCC2)c1nc2cc(OC)c(OC)cc2s1	.	49	.	24	17	.	.	.	.
Cc1cc(=O)[nH]c(NN=Cc2cn(CCC#N)nc2-c2ccccc2)n1	/	/	.	/	/	/	/	/	/
Clc1ccc(C2=C3CCCCn4c(-c5ccccc5)c[n+](c43)C2)cc1	.	50	.	18	.	.	.	.	.
ON=C(c1ccccc1)c1cc2cc(Br)cc(Br)c2o1	/	/	.	/	/	/	/	/	/
Cc1cc(/C=N/NC(N)=S)c(C)n1-c1ccc(Br)cc1	.	54	/	25	.	42	16	.	45
CCc1cc(Cn2nc(-c3ccccc3C)cc2C(=O)O)on1	.	.	.	.	.	/	/	/	/
CCCC[n+]1ccn(C2=C([O-])c3ccccc3C(=O)/C2=N\S(=O)(=O)c2ccc(Br)cc2)c1	.	.	.	.	.	.	/	/	/
C(=N\Nc1nc2ccccc2[nH]1)/c1cccc2cccnc12	.	63	/	18	.	.	.	.	53

Compound activity (PubChem)
